Compound activity deposited in PubChem by several laboratories.
Sampled rows, rich in hits. Any-hit rate of the full collection: about 1.8%.
STAT3 inh = STAT3 signaling inhibition; U3A cells, IL-6 STAT3-luciferase reporter, luminescence; host cell line lacks STAT1; inhibition, % at 5.5 µM; 190,000 tested, 0.89% active; AID 862;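 active means inhibition above the mean inhibition across all screened compounds plus 3 SD, cut at about 44% in these data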;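 further: 0% = DMSO only wells and 100% = 100 µM nifuroxazide control wells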
PPC-1+TRAIL kill = PPC-1 cancer cell killing with TRAIL present; 220,000 tested, 0.41% active; cell killing (% activity), % at 4 µM or 5 µM; PPC-1 cells + TRAIL, ATPLite viability luminescence; AID 1443;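 active means cell killing above 50% in the first pass at 4 µM, then a duplicate retest at 5 µM averaging 50% or more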;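 further: plate controls were cells with TRAIL plus DMSO for no effect and medium-only wells lacking cells for full effect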
TRAIL sens C8 = sensitizes caspase-8 expressing cells to TRAIL; NB7+C8 cells + TRAIL, ATPlite viability luminescence; inhibition (viability loss, TRAIL sensitization), % at 10 µM; 360,000 tested, 1% active;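 active means compounds causing at least 50% loss of cell viability in the single-dose screen, relative to plate controls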
STAT1 inh = reduces IFN-gamma driven STAT1 reporter signal; NIH 3T3 STAT1-luciferase reporter, luminescence; inhibition, % at 5.5 µM; 200,000 tested, 0.35% active;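 active means inhibition above a set limit, the mean inhibition across all tested compounds plus 3 SD, cut at about 34% in these data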;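 further: 0% = IFN-gamma with DMSO and 100% = IFN-gamma with 300 µM nifuroxazide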
STAT3 activator = increases IL-6 driven STAT3 reporter signal; U3A cells, IL-6 STAT3-luciferase reporter, luminescence; 100% = signal with IL-6 EC80 alone; activation (% of control), % at 5.6 µM; 190,000 tested, 0.91% active;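 active means activation above the screen-wide mean of compound activation plus 3 SD, cut at about 130% in these data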;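 further: 0% = background luminescence of wells with medium and substrate only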
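Material: human U3A cells carrying STAT3-luciferase construct. Measured by: reporter luminescence signal. Timing: compound 1 h, then IL-6 6 h at 37 °C.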
An asterisk follows results filed as active; / = not tested or not shown.

SMILES | STAT3 inh | PPC-1+TRAIL kill | TRAIL sens C8 | STAT1 inh | STAT3 activator
O=C(NC1=NCCS1)c1cccs1 | -1 | 0 | 45* | 2 | 105
Cc1cc(NC(=O)/C=C/c2ccccc2Cl)n(-c2nc3ccccc3[nH]2)n1 | 9 | 58* | 74* | -3 | 95
C/C=C(\C)C(=O)OC1[C@H](OC(C)=O)C2(CO)C(CC1(C)C)C1=CCC3C4(C)CCC(O[C@@H]5O[C@H](C(=O)O)[C@@H](O[C@@H]6O[C@H](CO)[C@@H](O)[C@H](O)[C@H]6O)[C@H](O)[C@H]5O[C@H]5O[C@H](CO)[C@@H](O)[C@H](O)[C@H]5O)[C@](C)(CO)C4CCC3(C)[C@]1(C)C[C@H]2O (stereo not given in full) | / | / | 89* | / | /
CCc1ccc(/C=N/Nc2ncnc3nc[nH]c23)cc1 | / | 42 | 60* | / | /
CN(C)CCCNC(=O)c1ccc(-c2nc(-c3ccc(Cl)cc3)cs2)cc1 | -12 | 5 | 90* | -5 | 111
O=C(Sc1cccc2cccnc12)c1ccc(F)cc1 | 30 | 58* | / | -81 | 76
Cn1c(C(=O)NCc2ccc3c(c2)OCO3)cc2sccc21 | 9 | -2 | 2 | -5 | 95
Nc1ccccc1C#CC(=O)c1ccccc1 | / | / | 64* | / | /
CC(C)c1ccc(NC(=O)Nc2nc(C(N)COCc3ccccc3)cs2)cc1 (stereo not given) | / | / | 77* | / | /
C[C@H](NC(=O)c1[nH]cnc1C(=O)Nc1ccc(CNC(=O)OC(C)(C)C)cc1)C(=O)OCc1ccccc1 | / | -13 | 75* | / | /
Cc1oc2c(c1C(=O)O)C(=O)c1ccccc1C2=O | -8 | 20 | 13 | -3 | 117
O=C(COC(=O)c1n[nH]c2ccccc12)NC(=O)NC12CC3CC(CC(C3)C1)C2 | 14 | 14 | 57* | -8 | 93
CCS(=O)(=O)c1ncc(Cl)c(C(=O)Nc2ccc(S(=O)(=O)N3CCC(C)CC3)cc2)n1 | / | / | 94* | / | /
CC1CCN(S(=O)(=O)c2ccc(NC(=O)c3ccncc3)cc2)CC1 | / | / | 5 | / | /
COc1cc(SC)ccc1C(=O)Nc1ccccc1 | -21 | 28 | 14 | -38 | 122
CNC(=O)c1c(NC(=O)C2=COCCO2)sc2c1CCC(C)C2 (stereo not given) | / | / | -1 | / | /
COc1ccc(/C=N/Nc2nc3ccccc3o2)cc1O | 21 | 44 | 47 | -20 | 82
CCOc1ccccc1C1CC(=O)Nc2cc3c(cc21)OCO3 (stereo not given) | 9 | 7 | 0 | 4 | 94
N#Cc1nc(Nc2cccc(Cl)c2)c2ncn(C3CCCC3)c2n1 | / | / | 52* | / | /
Cc1ccc(OCC(=O)Nc2sc3c(c2C#N)CC(C)(C)NC3(C)C)cc1 | 2 | 13 | 18 | -8 | 102
CCCn1c(Nc2nc3ccccc3n2C)nc2ccccc21 | 4 | 7 | 53* | 8 | 98
O=C(CSc1ccc(-c2nc3ccccc3[nH]2)cn1)Nc1ccc(S(=O)(=O)N2CCCC2)cc1 | -9 | 3 | 8 | -2 | 105
COc1cc(C(=O)NCCC(=O)NC(C)CCc2ccccc2)cc(OC)c1OC (stereo not given) | / | / | -9 | / | /
COc1ccc(CNC(=O)c2cn(Cc3ccc(S(=O)(=O)N(C)C)cc3)c(=O)s2)cc1 | / | / | 26 | / | /
COC(=O)c1ccc(N/C=C/C(=O)c2ccccc2)cc1 | / | / | 55* | / | /
SMILES | STAT3 inh | PPC-1+TRAIL kill | TRAIL sens C8 | STAT1 inh | STAT3 activator
CSc1ccc(/C=N/Nc2cccc(C(=O)O)c2)cc1 | 33 | -25 | 9 | 64* | 79
COc1ccc(CCN2CC(C(=O)NCCc3ncccc3C)CCC2=O)cc1 (stereo not given) | / | / | 2 | / | /
Cc1scc(C(=O)N/N=C/c2ccsc2)c1C | 7 | 54* | 62* | -43 | 93
Cc1sc(NC(=S)NC(=O)CCc2ccccc2)c(C(N)=O)c1C | -62 | 6 | -31 | -15 | 156*
CCOC(=O)C1CCCN(S(=O)(=O)CCNC(=O)c2cccc(OC)c2)C1 (stereo not given) | / | / | -6 | / | /
CCOc1cc(N2CCOCC2)c(OCC)cc1NC(=O)CN1C(=O)NC2(CCCCC2)C1=O | / | / | -9 | / | /
CN(C)c1nc(N)nc(-c2nc3ccccc3s2)n1 | -95 | 29 | 25 | -38 | 180*
CCN1CCN(C(=O)c2ccc(-c3nc4ccccc4s3)s2)CC1 | 19 | 10 | 24 | -32 | 88
Cc1cccc(C)c1N1C(=O)c2ccccc2NC(=O)C1C(=O)NCCc1ccccc1F (stereo not given) | / | / | -2 | / | /
OC(c1cccc(Cl)c1)c1ncc(-c2cccc3ccccc23)[nH]1 (stereo not given) | / | / | -4 | / | /
C(=C\c1nnc2c3ccccc3ncn12)/c1ccccc1 | -49 | 36 | 12 | -54 | 145*
CN1CCC(N2CCN(C3CN(Cc4ccccc4)S(=O)(=O)C3)CC2)CC1 (stereo not given) | / | / | -4 | / | /
CN(C(=O)c1cccc(NC(=O)Cc2cccc([N+](=O)[O-])c2)c1)C1CCCC1 | / | / | 4 | / | /
COc1cc2c(cc1OC)[C@@H](NC(=O)CCC1CCCCC1)[C@H](O)C2 | / | / | -16 | / | /
C=C(C)CSc1nnc2n(C)c(=O)c3c4c(sc3n12)CCC4 | 7 | 0 | 55* | 2 | 99
CC(C)C(=O)N1CCN(c2ccc(NC(=O)c3ccc([N+](=O)[O-])o3)cc2Cl)CC1 | 0 | 37 | 67* | -61 | 106
CCCCOC1NC(=O)NC(=O)C1(F)C(=O)OCC (stereo not given) | / | / | -5 | / | /
O=C(CC1c2ccccc2C=C(c2ccsc2)N1c1ccc(-c2cccnc2)cc1)C1CC1 (stereo not given) | / | / | 6 | / | /
Cc1nc(-c2ccc(NC(=O)c3ccc(Br)o3)cc2)cs1 | / | / | 55* | / | /
C[C@@H]1CN([C@H](C)CO)S(=O)(=O)c2ccc(Br)cc2O[C@H]1CN(C)C(=O)C1CCCCC1 | / | / | -12 | / | /
CS(=O)(=O)Nc1ccc(C(=O)Nc2ccc3ccccc3c2)cc1 | / | / | 18 | / | /
Cc1ccc2cc(C(c3nnnn3C3CCCC3)N(Cc3cccnc3)Cc3ccco3)c(=O)[nH]c2c1 (stereo not given) | 4 | 53* | 10 | 3 | 100
Cc1ccc(C(=O)Nc2nnc(NC(=S)Nc3ccccc3)s2)cc1 | 40 | 36 | 25 | -22 | 69
O=C1CCCc2nc(N3CCc4ccccc43)ncc21 | 13 | 41 | 52* | -55 | 93
CN(C)c1ccc(NC(=O)CN2CCc3ccccc3C2)cc1 | / | / | -1 | / | /
SMILES | STAT3 inh | PPC-1+TRAIL kill | TRAIL sens C8 | STAT1 inh | STAT3 activator
Cc1cccc(NS(=O)(=O)c2ccc3c(c2)Cc2cc(S(=O)(=O)Nc4cccc(C)c4C)ccc2-3)c1C | -8 | 8 | 60* | 9 | 105
Cc1ccc(C2CC(C(F)(F)F)n3nc(C(=O)NCc4c(C)nn(C)c4C)c(Cl)c3N2)cc1 (stereo not given) | 60* | 17 | 22 | 59* | 55
C#CCSc1nnc(-c2cc3c(C(F)(F)F)nn(C)c3s2)n1C | 18 | -6 | 89* | 0 | 89
Cc1ccc2sc(N(CCCN(C)C)C(=O)c3ccc(S(=O)(=O)N(C)Cc4ccccc4)cc3)nc2c1C | / | / | 69* | / | /
COc1cc(NC(=O)[C@H](C)NC(=O)N2CCn3c2nc2ccccc23)cc(OC)c1 | / | / | 11 | / | /
Cn1c2ccccc2c(=O)c2cc(C#CC3(O)CCCCC3)ccc21 | / | / | 92* | / | /
COc1ccc2c(CC(=O)OCC(=O)Nc3cccc(C)c3)coc2c1 | / | / | -2 | / | /
